Tested on: Fibroblast
Assay: Multiplex assay against human fibroblast
Type: toxicity, cell-based
How it was run: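 Compound was added to live cells that had been stained at seeding with Hoechst33342, BioTracker Green Microtubule Cytoskeleton Dye, MitoTracker Red and Annexin V Alexa Fluor 680, and imaging followed on a CQ1 microscope at 37°C and 5% CO2. CellPathfinder machine-learning gating divided cells into Hoechst high-intensity objects or normal cells, normal cells into healthy, pyknosed or fragmented nuclei, and pyknosed cells into mitotic or apoptotic. Tubulin, mitochondrial-mass and membrane-permeability phenotypes are per cents of healthy-nucleus cells.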

[1] = 12 h, 1 µM, compound concentration 1 uM, replicate 1
[2] = 12 h, 1 µM, compound concentration 1 uM, replicate 2
[3] = 12 h, 10 µM, compound concentration 10 uM, replicate 1
[4] = 12 h, 10 µM, compound concentration 10 uM, replicate 2
[5] = 24 h, 1 µM, compound concentration 1 uM, replicate 1
[6] = 24 h, 1 µM, compound concentration 1 uM, replicate 2
[7] = 24 h, 10 µM, compound concentration 10 uM, replicate 1
[8] = 24 h, 10 µM, compound concentration 10 uM, replicate 2
[9] = 48 h, 1 µM, compound concentration 1 uM, replicate 1
[10] = 48 h, 1 µM, compound concentration 1 uM, replicate 2
[11] = 48 h, 10 µM, compound concentration 10 uM, replicate 1
[12] = 48 h, 10 µM, compound concentration 10 uM, replicate 2

## COc1cc(N2CCN(C)CC2)ccc1Nc1ncc2c(n1)N(C)c1ccccc1C(=O)N2C
[1]
  Population Apoptotic (%): 58%
  Population Fragmented Nuclei (%): 25%
  Population Healthy Nuclei (%): 41%
  Population Hoechst High Intensity Objects (%): 11%
  Population Membrane Permeable-Phenotype (%): 14%
  Population Mitochondria Different-Phenotype (%): 12%
  Population Mitotic Cells (%): 41%
  Population Normal (%): 88%
  Population Pyknosed Nuclei (%): 32%
  Population Tubulin-Different-Phenotype (%): 28%
  Total Cell Count: 135
[2]
  Population Apoptotic (%): 40%
  Population Fragmented Nuclei (%): 5%
  Population Healthy Nuclei (%): 82%
  Population Hoechst High Intensity Objects (%): 4%
  Population Membrane Permeable-Phenotype (%): 9%
  Population Mitochondria Different-Phenotype (%): 21%
  Population Mitotic Cells (%): 60%
  Population Normal (%): 95%
  Population Pyknosed Nuclei (%): 12%
  Population Tubulin-Different-Phenotype (%): 15%
  Total Cell Count: 104
[3]
  Population Apoptotic (%): 65%
  Population Fragmented Nuclei (%): 32%
  Population Healthy Nuclei (%): 38%
  Population Hoechst High Intensity Objects (%): 20%
  Population Membrane Permeable-Phenotype (%): 17%
  Population Mitochondria Different-Phenotype (%): 35%
  Population Mitotic Cells (%): 34%
  Population Normal (%): 79%
  Population Pyknosed Nuclei (%): 28%
  Population Tubulin-Different-Phenotype (%): 82%
  Total Cell Count: 127
[4]
  Population Apoptotic (%): 66%
  Population Fragmented Nuclei (%): 15%
  Population Healthy Nuclei (%): 61%
  Population Hoechst High Intensity Objects (%): 5%
  Population Membrane Permeable-Phenotype (%): 21%
  Population Mitochondria Different-Phenotype (%): 96%
  Population Mitotic Cells (%): 33%
  Population Normal (%): 94%
  Population Pyknosed Nuclei (%): 23%
  Population Tubulin-Different-Phenotype (%): 100%
  Total Cell Count: 42
[5]
  Population Apoptotic (%): 60%
  Population Fragmented Nuclei (%): 22%
  Population Healthy Nuclei (%): 57%
  Population Hoechst High Intensity Objects (%): 10%
  Population Membrane Permeable-Phenotype (%): 17%
  Population Mitochondria Different-Phenotype (%): 6%
  Population Mitotic Cells (%): 39%
  Population Normal (%): 89%
  Population Pyknosed Nuclei (%): 19%
  Population Tubulin-Different-Phenotype (%): 26%
  Total Cell Count: 159
[6]
  Population Apoptotic (%): 50%
  Population Fragmented Nuclei (%): 9%
  Population Healthy Nuclei (%): 75%
  Population Hoechst High Intensity Objects (%): 6%
  Population Membrane Permeable-Phenotype (%): 6%
  Population Mitochondria Different-Phenotype (%): 12%
  Population Mitotic Cells (%): 50%
  Population Normal (%): 93%
  Population Pyknosed Nuclei (%): 14%
  Population Tubulin-Different-Phenotype (%): 6%
  Total Cell Count: 101
[7]
  Population Apoptotic (%): 60%
  Population Fragmented Nuclei (%): 38%
  Population Healthy Nuclei (%): 52%
  Population Hoechst High Intensity Objects (%): 20%
  Population Membrane Permeable-Phenotype (%): 5%
  Population Mitochondria Different-Phenotype (%): 43%
  Population Mitotic Cells (%): 40%
  Population Normal (%): 79%
  Population Pyknosed Nuclei (%): 9%
  Population Tubulin-Different-Phenotype (%): 74%
  Total Cell Count: 140
[8]
  Population Apoptotic (%): 76%
  Population Fragmented Nuclei (%): 11%
  Population Healthy Nuclei (%): 63%
  Population Hoechst High Intensity Objects (%): 8%
  Population Membrane Permeable-Phenotype (%): 30%
  Population Mitochondria Different-Phenotype (%): 93%
  Population Mitotic Cells (%): 23%
  Population Normal (%): 91%
  Population Pyknosed Nuclei (%): 25%
  Population Tubulin-Different-Phenotype (%): 66%
  Total Cell Count: 44
[9]
  Population Apoptotic (%): 54%
  Population Fragmented Nuclei (%): 34%
  Population Healthy Nuclei (%): 58%
  Population Hoechst High Intensity Objects (%): 14%
  Population Membrane Permeable-Phenotype (%): 19%
  Population Mitochondria Different-Phenotype (%): 1%
  Population Mitotic Cells (%): 45%
  Population Normal (%): 85%
  Population Pyknosed Nuclei (%): 7%
  Population Tubulin-Different-Phenotype (%): 29%
  Total Cell Count: 176
[10]
  Population Apoptotic (%): 100%
  Population Fragmented Nuclei (%): 25%
  Population Healthy Nuclei (%): 72%
  Population Hoechst High Intensity Objects (%): 7%
  Population Membrane Permeable-Phenotype (%): 10%
  Population Mitotic Cells (%): 0%
  Population Normal (%): 92%
  Population Pyknosed Nuclei (%): 1%
  Population Tubulin-Different-Phenotype (%): 28%
  Total Cell Count: 83
[11]
  Population Apoptotic (%): 85%
  Population Fragmented Nuclei (%): 49%
  Population Healthy Nuclei (%): 45%
  Population Hoechst High Intensity Objects (%): 28%
  Population Membrane Permeable-Phenotype (%): 7%
  Population Mitochondria Different-Phenotype (%): 12%
  Population Mitotic Cells (%): 14%
  Population Normal (%): 71%
  Population Pyknosed Nuclei (%): 4%
  Population Tubulin-Different-Phenotype (%): 44%
  Total Cell Count: 201
[12]
  Population Apoptotic (%): 100%
  Population Fragmented Nuclei (%): 39%
  Population Healthy Nuclei (%): 58%
  Population Hoechst High Intensity Objects (%): 18%
  Population Membrane Permeable-Phenotype (%): 5%
  Population Mitochondria Different-Phenotype (%): 8%
  Population Mitotic Cells (%): 0%
  Population Normal (%): 81%
  Population Pyknosed Nuclei (%): 2%
  Population Tubulin-Different-Phenotype (%): 62%
  Total Cell Count: 188

## CCOc1cc(C(=O)N2CCC(N3CCN(C)CC3)CC2)ccc1Nc1ncc2c(n1)N(C1CCCC1)c1ccccc1C(=O)N2C
[1]
  Population Apoptotic (%): 57%
  Population Fragmented Nuclei (%): 27%
  Population Healthy Nuclei (%): 42%
  Population Hoechst High Intensity Objects (%): 13%
  Population Membrane Permeable-Phenotype (%): 19%
  Population Mitochondria Different-Phenotype (%): 27%
  Population Mitotic Cells (%): 42%
  Population Normal (%): 86%
  Population Pyknosed Nuclei (%): 30%
  Population Tubulin-Different-Phenotype (%): 60%
  Total Cell Count: 200
[2]
  Population Apoptotic (%): 75%
  Population Fragmented Nuclei (%): 6%
  Population Healthy Nuclei (%): 80%
  Population Hoechst High Intensity Objects (%): 10%
  Population Membrane Permeable-Phenotype (%): 4%
  Population Mitochondria Different-Phenotype (%): 76%
  Population Mitotic Cells (%): 25%
  Population Normal (%): 89%
  Population Pyknosed Nuclei (%): 12%
  Population Tubulin-Different-Phenotype (%): 48%
  Total Cell Count: 67
[3]
  Population Apoptotic (%): 58%
  Population Fragmented Nuclei (%): 30%
  Population Healthy Nuclei (%): 44%
  Population Hoechst High Intensity Objects (%): 19%
  Population Membrane Permeable-Phenotype (%): 20%
  Population Mitochondria Different-Phenotype (%): 56%
  Population Mitotic Cells (%): 41%
  Population Normal (%): 80%
  Population Pyknosed Nuclei (%): 25%
  Population Tubulin-Different-Phenotype (%): 86%
  Total Cell Count: 84
[4]
  Population Apoptotic (%): 92%
  Population Fragmented Nuclei (%): 21%
  Population Healthy Nuclei (%): 50%
  Population Hoechst High Intensity Objects (%): 6%
  Population Membrane Permeable-Phenotype (%): 93%
  Population Mitochondria Different-Phenotype (%): 97%
  Population Mitotic Cells (%): 7%
  Population Normal (%): 93%
  Population Pyknosed Nuclei (%): 27%
  Population Tubulin-Different-Phenotype (%): 100%
  Total Cell Count: 69
[5]
  Population Apoptotic (%): 62%
  Population Fragmented Nuclei (%): 29%
  Population Healthy Nuclei (%): 49%
  Population Hoechst High Intensity Objects (%): 11%
  Population Membrane Permeable-Phenotype (%): 12%
  Population Mitochondria Different-Phenotype (%): 17%
  Population Mitotic Cells (%): 37%
  Population Normal (%): 88%
  Population Pyknosed Nuclei (%): 20%
  Population Tubulin-Different-Phenotype (%): 42%
  Total Cell Count: 205
[6]
  Population Apoptotic (%): 22%
  Population Fragmented Nuclei (%): 16%
  Population Healthy Nuclei (%): 72%
  Population Hoechst High Intensity Objects (%): 5%
  Population Membrane Permeable-Phenotype (%): 5%
  Population Mitochondria Different-Phenotype (%): 65%
  Population Mitotic Cells (%): 77%
  Population Normal (%): 94%
  Population Pyknosed Nuclei (%): 11%
  Population Tubulin-Different-Phenotype (%): 27%
  Total Cell Count: 71
[7]
  Population Apoptotic (%): 76%
  Population Fragmented Nuclei (%): 41%
  Population Healthy Nuclei (%): 26%
  Population Hoechst High Intensity Objects (%): 28%
  Population Membrane Permeable-Phenotype (%): 21%
  Population Mitochondria Different-Phenotype (%): 85%
  Population Mitotic Cells (%): 23%
  Population Normal (%): 71%
  Population Pyknosed Nuclei (%): 32%
  Population Tubulin-Different-Phenotype (%): 92%
  Total Cell Count: 74
[8]
  Population Apoptotic (%): 88%
  Population Fragmented Nuclei (%): 10%
  Population Healthy Nuclei (%): 30%
  Population Hoechst High Intensity Objects (%): 11%
  Population Membrane Permeable-Phenotype (%): 100%
  Population Mitochondria Different-Phenotype (%): 96%
  Population Mitotic Cells (%): 11%
  Population Normal (%): 88%
  Population Pyknosed Nuclei (%): 59%
  Population Tubulin-Different-Phenotype (%): 100%
  Total Cell Count: 85
[9]
  Population Apoptotic (%): 78%
  Population Fragmented Nuclei (%): 37%
  Population Healthy Nuclei (%): 51%
  Population Hoechst High Intensity Objects (%): 15%
  Population Membrane Permeable-Phenotype (%): 13%
  Population Mitochondria Different-Phenotype (%): 8%
  Population Mitotic Cells (%): 21%
  Population Normal (%): 84%
  Population Pyknosed Nuclei (%): 10%
  Population Tubulin-Different-Phenotype (%): 43%
  Total Cell Count: 213
[10]
  Population Apoptotic (%): 100%
  Population Fragmented Nuclei (%): 29%
  Population Healthy Nuclei (%): 67%
  Population Hoechst High Intensity Objects (%): 18%
  Population Membrane Permeable-Phenotype (%): 14%
  Population Mitochondria Different-Phenotype (%): 20%
  Population Mitotic Cells (%): 0%
  Population Normal (%): 81%
  Population Pyknosed Nuclei (%): 3%
  Population Tubulin-Different-Phenotype (%): 63%
  Total Cell Count: 116
[11]
  Population Apoptotic (%): 88%
  Population Fragmented Nuclei (%): 35%
  Population Healthy Nuclei (%): 26%
  Population Hoechst High Intensity Objects (%): 25%
  Population Membrane Permeable-Phenotype (%): 33%
  Population Mitochondria Different-Phenotype (%): 41%
  Population Mitotic Cells (%): 11%
  Population Normal (%): 75%
  Population Pyknosed Nuclei (%): 37%
  Population Tubulin-Different-Phenotype (%): 66%
  Total Cell Count: 60
[12]
  Population Apoptotic (%): 93%
  Population Fragmented Nuclei (%): 34%
  Population Healthy Nuclei (%): 46%
  Population Hoechst High Intensity Objects (%): 32%
  Population Membrane Permeable-Phenotype (%): 5%
  Population Mitochondria Different-Phenotype (%): 78%
  Population Mitotic Cells (%): 6%
  Population Normal (%): 67%
  Population Pyknosed Nuclei (%): 18%
  Population Tubulin-Different-Phenotype (%): 89%
  Total Cell Count: 120

— ChEMBL document CHEMBL4689842, “EUbOPEN Chemogenomics Library wave 1” (2021)
